Laboratory results: ChEMBL document CHEMBL2311436, “Synthesis of acylated glycoconjugates as templates to investigate in vitro biopharmaceutical properties” (Bioorg Med Chem Lett, 2013)

How the values were obtained:
Albumin = Albumin (Homo sapiens, UniProt P02768); assay: Binding affinity to human serum albumin by chromatographic HSA binding assay; type: ADME; conditions: isolated protein
Method in brief: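 Protein binding was estimated from retention time on an immobilized human serum albumin (HSA) HPLC column, correlated against standard compounds with known protein binding values. This was used in place of equilibrium dialysis or ultrafiltration because the esters may deacylate under those conditions.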

Liver microsomes [1] = assay: In vitro intrinsic clearance in human liver microsomes assessed per milligram of protein in presence of NADPH; type: ADME, Microsome
Method in brief: (§1)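 Compounds were incubated with human liver microsomes, and mass spectrometry monitored parent loss and the appearance of mono-, di- and tri-acylated and fully deacylated hydrolysis products.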

Liver microsomes [2] = assay: In vitro intrinsic clearance in human liver microsomes assessed per milligram; type: ADME, Microsome; method in brief: as §1
Plasma = assay: (§2) Degradation half life in human plasma; type: ADME, cell-free
Method in brief: (§3)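 Compounds were incubated in human plasma at 37 °C, and ester hydrolysis was followed by mass spectrometry. Tri-, di- and mono-acylated intermediates and the fully deacylated product were tracked by their characteristic molecular weights.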

[3] = as §2; type: ADME, cell-free; method in brief: as §3

Albumin, sequence (P02768 whole entry): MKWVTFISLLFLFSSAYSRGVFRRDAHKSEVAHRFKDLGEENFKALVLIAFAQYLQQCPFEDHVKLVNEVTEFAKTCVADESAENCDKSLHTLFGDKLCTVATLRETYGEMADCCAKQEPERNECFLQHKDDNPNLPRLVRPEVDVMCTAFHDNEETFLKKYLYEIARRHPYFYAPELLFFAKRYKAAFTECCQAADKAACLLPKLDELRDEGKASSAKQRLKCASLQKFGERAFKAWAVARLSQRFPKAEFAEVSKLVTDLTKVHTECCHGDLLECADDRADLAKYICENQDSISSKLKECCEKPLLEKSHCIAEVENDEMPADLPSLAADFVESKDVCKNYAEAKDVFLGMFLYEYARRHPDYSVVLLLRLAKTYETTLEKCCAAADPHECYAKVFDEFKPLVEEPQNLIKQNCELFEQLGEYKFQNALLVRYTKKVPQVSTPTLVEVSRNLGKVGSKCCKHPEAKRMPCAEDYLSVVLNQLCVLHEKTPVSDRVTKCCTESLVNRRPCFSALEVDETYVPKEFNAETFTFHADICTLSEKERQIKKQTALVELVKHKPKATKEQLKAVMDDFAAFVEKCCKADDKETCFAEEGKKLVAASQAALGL

Compound | Activity (Albumin) | CLH (Liver microsomes [1]) | CLH (Liver microsomes [2]) | t1/2 (Plasma) | half-life [3]
CCCCC(=O)OC[C@H]1O[C@@H](n2cc(-c3ccccc3)nn2)[C@H](OC(=O)CCCC)[C@@H](OC(=O)CCCC)[C@@H]1OC(=O)CCCC | < 99% | < 7 µL/min | < 7 µL/min | Stable | 
CC(=O)OC[C@H]1O[C@@H](n2cc(-c3ccccc3)nn2)[C@H](OC(C)=O)[C@@H](OC(C)=O)[C@@H]1OC(C)=O | 59% | 397 µL/min | 423 µL/min |  | 55 min
OC[C@H]1O[C@@H](n2cc(-c3ccccc3)nn2)[C@H](O)[C@@H](O)[C@@H]1O | 19% | < 7 µL/min | < 7 µL/min | Stable | 

Now from value to compound:

Activity (Albumin) | CLH (Liver microsomes [1]) | CLH (Liver microsomes [2]) | t1/2 (Plasma) | half-life [3] | Compound
< 99% | < 7 µL/min | < 7 µL/min | Stable |  | CC(C)CC(=O)OC[C@H]1O[C@@H](n2cc(-c3ccccc3)nn2)[C@H](OC(=O)CC(C)C)[C@@H](OC(=O)CC(C)C)[C@@H]1OC(=O)CC(C)C
96% | 69 µL/min | 83 µL/min |  | 555 min | CCCC(=O)OC[C@H]1O[C@@H](n2cc(-c3ccccc3)nn2)[C@H](OC(=O)CCC)[C@@H](OC(=O)CCC)[C@@H]1OC(=O)CCC
88% | ND(Unstable) | ND(Unstable) |  | 26 min | CCC(=O)OC[C@H]1O[C@@H](n2cc(-c3ccccc3)nn2)[C@H](OC(=O)CC)[C@@H](OC(=O)CC)[C@@H]1OC(=O)CC
